We go through 20 molecules from PubChem BioAssay.

Active and inactive are the calls of the source. Cut-off read from the data, not from the text of the source, unless noted: active = inhibition above about 31%; inactive = the rest.

A short description of experiment [1]: HUVEC growth inhibition – cell-based, human, primary screen (AID 575;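 active = viability at or below 30% in both replicate assays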;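 note: 100% = median of untreated cell wells with 0.1% DMSO on each plate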). The note with it: HUVEC proliferation, CellTiter-Glo luminescence, 72 h; at 10 µM; stronger effect = lower value. Summed up:
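Assay system: Primary human umbilical vein endothelial cells | Quantity: 1250 cells per well | Medium: Supplemented EBM, 2% fetal bovine serum | Detection: CellTiter-Glo luminescence measuring cellular ATP | Read-out: % viability vs DMSO wells | Plate: Collagen-coated 384-well format | Times: 72 h exposure, 37 °C, 5% CO2, 30 min RT equilibration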

A short description of experiment [2]: growth inhibitors of H69AR lung tumor, primary screen, human, duplicate replicates (AID 580;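 active = viability at or under a set limit in both replicates, limit being median viability minus 3 SD, cut at about 48% in these data, passing the limit was not always enough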;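 note: 100% = mean luminescence of untreated wells and 0% = no signal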). The note with it: H69AR lung tumor cells viability, ATP luminescence, 72 h; at 10 µM; stronger effect = lower value.
The nature of experiment [3]: reversal of MRP1-mediated doxorubicin resistance, pilot screen, H69AR cells, doxorubicin co-treatment (AID 601;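 active = viability loss from added drug above about 55%, and viability with drug at most 40%, in both replicates, limit read from the data, passing the limit was not always enough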). The following applies: CellTiter-Glo, 72 h, at 10 µM; for differential viability (reversal): stronger effect = higher value. On the technique in general: In ATP-based viability assays light output follows the ATP content of the culture.
A short description of experiment [4]: 384-well plate pilot, post-Golgi transport modulator project, inhibition of yeast transport mutant growth (AID 636). The note with it: absorbance 615 nm, about 18 h, stronger effect = higher value.
The nature of experiment [5]: growth suppression of yeast trafficking mutant, preliminary HTS, modulators of trafficking downstream of Golgi apparatus project, 1536-format plate, OD 615 nm (AID 637; in the data active = inhibition above about 30%). The following applies: yeast transport mutant growth, absorbance 615 nm, 18 h; stronger effect = higher value.
Where [6] appears, read: H69AR cells + 2 uM doxorubicin, measured here: viability with 2 uM doxorubicin, stronger effect = lower value.
The mark [7] stands for this setting: H69AR cells, compound alone cytotoxicity.

For `COc1ccccc1C(=O)Nc1c2c(nn1-c1cccc(C)c1C)CS(=O)(=O)C2`, the viability (usually a read-out of living cells in per cent, often relative to untreated cells) was 49.2% (inactive) in experiment [1], 95.2% (inactive) in experiment [2], 72.3% in experiment [3] (setting [6]) and 95.2% in experiment [3] (setting [7]). In experiment [3] (H69AR cells + 2 uM doxorubicin), the differential viability (reversal) is 22.9% (inactive). Further, the inhibition (as a rule, the drop in the measured response relative to a control, in per cent) in experiment [4] was -4.13% (inactive); in experiment [5], 1.94% (inactive).

`CCOC(=O)C1C(=O)OC(C)(C)C1C(C)C(=O)c1ccc(OC)cc1` (stereo not given): the viability in experiment [1] was 112% (inactive); in experiment [2], 96% (inactive); in experiment [3] (setting [6]), 92.7%; in experiment [3] (setting [7]), 96%. In experiment [3] (H69AR cells + 2 uM doxorubicin), the differential viability (reversal) was 3.24% (inactive). For the same molecule, the inhibition in experiment [4] was -0.39% (inactive); in experiment [5], 18.6% (inactive).

As for `c1ccc(OCc2nc3ccccc3[nH]2)cc1`, the viability in experiment [1] was 85.4% (inactive); in experiment [2] it was 92.2% (inactive); in experiment [3] (setting [6]), 90.6%; in experiment [3] (setting [7]), 92.2%. The differential viability (reversal) in experiment [3] (H69AR cells + 2 uM doxorubicin) was 1.59% (inactive). In addition, the inhibition in experiment [4] is -3.6% (inactive); in experiment [5] it was -4.13% (inactive).

As to `CCCn1c(=N)n(CCOc2ccc(OC)cc2)c2ccccc21`, the viability is 91.4% (inactive) in experiment [1], 69.8% (inactive) in experiment [2], 68.5% in experiment [3] (setting [6]) and 69.8% in experiment [3] (setting [7]). For the same molecule, the differential viability (reversal) in experiment [3] (H69AR cells + 2 uM doxorubicin) was 1.35% (inactive). In addition, the inhibition is -6.05% (inactive) in experiment [4] and 3.49% (inactive) in experiment [5].

`Cn1c(Cc2cccs2)nnc1SCC(=O)N1CCc2ccccc21`: the viability was 94.1% (inactive) in experiment [1], 84.3% (inactive) in experiment [2], 94% in experiment [3] (setting [6]) and 84.3% in experiment [3] (setting [7]). Also, in experiment [3] (H69AR cells + 2 uM doxorubicin), the differential viability (reversal) is -9.72% (inactive). For the same molecule, the inhibition in experiment [4] was -0.66% (inactive); in experiment [5], -8.1% (inactive).

Take `O=C(c1cccnc1)N1CCN(Cc2ccc3c(c2)OCO3)CC1`: the viability is 89.6% (inactive) in experiment [1], 95.8% (inactive) in experiment [2], 81.4% in experiment [3] (setting [6]) and 95.8% in experiment [3] (setting [7]). Besides, the differential viability (reversal) in experiment [3] (H69AR cells + 2 uM doxorubicin) was 14.4% (inactive). Moreover, the inhibition in experiment [4] is -7.73% (inactive); in experiment [5] it was 1.75% (inactive).

As for `Cn1nc(-c2ccc(C(=O)NCC3CCCO3)cc2)c2ccccc2c1=O` (stereo not given), the viability is 88.3% (inactive) in experiment [1], 84.7% (inactive) in experiment [2], 71.2% in experiment [3] (setting [6]) and 84.7% in experiment [3] (setting [7]). In addition, the differential viability (reversal) in experiment [3] (H69AR cells + 2 uM doxorubicin) was 13.5% (inactive). Also, the figures for the inhibition in experiment [4] and in experiment [5] were -3.12% (inactive) and 7.14% (inactive), respectively.

As to `CCCc1ccc(C(C)NC(=O)c2cnccn2)cc1` (stereo not given), the viability in experiment [1] was 87.3% (inactive); in experiment [2] it was 100% (inactive); in experiment [3] (setting [6]) it was 83.5%; in experiment [3] (setting [7]) it was 100%. For the same molecule, the differential viability (reversal) in experiment [3] (H69AR cells + 2 uM doxorubicin) was 16.6% (inactive). The inhibition was -5.26% (inactive) in experiment [4] and 2.06% (inactive) in experiment [5].

In the case of `CCCOc1ccc(N2C(=O)CC(SCCN)C2=O)cc1` (stereo not given), the viability in experiment [1] was 88.2% (inactive); in experiment [2] it was 108% (inactive); in experiment [3] (setting [6]), 100%; in experiment [3] (setting [7]) it was 108%. Also, the differential viability (reversal) in experiment [3] (H69AR cells + 2 uM doxorubicin) was 8.12% (inactive). Besides, the inhibition in experiment [4] was -5.47% (inactive); in experiment [5], -3.02% (inactive).

Take `O=C(NC1=NCCS1)c1nc(-c2ccccc2)n(-c2ccccc2)n1`: the viability in experiment [1] was 70.4% (inactive); in experiment [2], 101% (inactive); in experiment [3] (setting [6]), 92.1%; in experiment [3] (setting [7]), 101%. Besides, the differential viability (reversal) in experiment [3] (H69AR cells + 2 uM doxorubicin) was 8.75% (inactive). The inhibition in experiment [4] is -3.73% (inactive); in experiment [5], 0.63% (inactive).

As for `CCCn1nc(CC(=O)O)c2ccccc2c1=O`, the viability was 98.2% (inactive) in experiment [1], 103% (inactive) in experiment [2], 94.7% in experiment [3] (setting [6]) and 103% in experiment [3] (setting [7]). In addition, in experiment [3] (H69AR cells + 2 uM doxorubicin), the differential viability (reversal) is 8.11% (inactive). Moreover, the inhibition in experiment [4] was -6.27% (inactive); in experiment [5], -3.02% (inactive).

For the molecule `CN(CCCC(=O)Nc1ccncc1)S(=O)(=O)c1ccc(Cl)cc1`, the viability in experiment [1] was 56.2% (inactive); in experiment [2] it was 89% (inactive); in experiment [3] (setting [6]), 104%; in experiment [3] (setting [7]), 89%. Besides, in experiment [3] (H69AR cells + 2 uM doxorubicin), the differential viability (reversal) was -14.6% (inactive). The values for the inhibition in experiment [4] and in experiment [5] were 0.65% (inactive) and -5.87% (inactive), respectively.

`Cc1cccc(-n2ncc(C#N)c2N)c1`: the viability in experiment [1] is 109% (inactive); in experiment [2], 104% (inactive); in experiment [3] (setting [6]) it was 100%; in experiment [3] (setting [7]), 104%. In addition, in experiment [3] (H69AR cells + 2 uM doxorubicin), the differential viability (reversal) is 3.67% (inactive). For the same molecule, the inhibition in experiment [4] is -2.76% (inactive); in experiment [5] it was -1.11% (inactive).

For `CC(=O)c1cc(-c2ccccc2)n(CC(=O)N2CCC(N3CCCCC3)CC2)c1C`, the viability in experiment [1] is 85.3% (inactive); in experiment [2] it was 82.7% (inactive); in experiment [3] (setting [6]) it was 85.1%; in experiment [3] (setting [7]), 82.7%. The differential viability (reversal) in experiment [3] (H69AR cells + 2 uM doxorubicin) is -2.33% (inactive). In addition, the inhibition in experiment [4] is -2.73% (inactive); in experiment [5], 0.63% (inactive).

For the molecule `CCN(CC(=O)Nc1c(C(=O)OC)[nH]c2ccccc12)c1ccc2c(c1)OCO2`, the viability in experiment [1] is 67.8% (inactive); in experiment [2], 72% (inactive); in experiment [3] (setting [6]) it was 78.8%; in experiment [3] (setting [7]) it was 72%. Also, the differential viability (reversal) in experiment [3] (H69AR cells + 2 uM doxorubicin) was -6.82% (inactive). The inhibition in experiment [4] was -5.2% (inactive); in experiment [5], -2.22% (inactive).

With `Cc1cc(NC(=O)c2cc(-c3ccco3)on2)n(-c2ccccc2)n1`, the viability in experiment [1] is 80.7% (inactive); in experiment [2], 106% (inactive); in experiment [3] (setting [6]) it was 92.6%; in experiment [3] (setting [7]) it was 106%. The differential viability (reversal) in experiment [3] (H69AR cells + 2 uM doxorubicin) is 13% (inactive). Also, the values for the inhibition in experiment [4] and in experiment [5] were -2.5% (inactive) and 1.9% (inactive), respectively.

For `COc1ccccc1N(CN1CCCC1=O)C(=O)c1c(F)cccc1Cl`, the viability in experiment [1] was 95% (inactive); in experiment [2], 97.5% (inactive); in experiment [3] (setting [6]), 97.6%; in experiment [3] (setting [7]) it was 97.5%. Moreover, the differential viability (reversal) in experiment [3] (H69AR cells + 2 uM doxorubicin) was -0.095% (inactive). Moreover, the inhibition in experiment [4] was -5.2% (inactive); in experiment [5], -0.32% (inactive).

As to `Cc1cc(N2C(=O)C(=O)/C(=C(/O)c3ccc(F)cc3)C2c2ccc(F)cc2)no1` (stereo not given), the viability was 78.3% (inactive) in experiment [1], 91.3% (inactive) in experiment [2], 87.8% in experiment [3] (setting [6]) and 91.3% in experiment [3] (setting [7]). Further, the differential viability (reversal) in experiment [3] (H69AR cells + 2 uM doxorubicin) was 3.5% (inactive). In addition, the values for the inhibition in experiment [4] and in experiment [5] were -5.47% (inactive) and 5.08% (inactive), respectively.

`Cc1ccc(S(=O)(=O)N2CCCC2)cc1S(=O)(=O)N1CCCC1`: the viability in experiment [1] was 90.9% (inactive); in experiment [2], 98.6% (inactive); in experiment [3] (setting [6]), 92.7%; in experiment [3] (setting [7]), 98.6%. In addition, the differential viability (reversal) in experiment [3] (H69AR cells + 2 uM doxorubicin) was 5.92% (inactive). Also, the inhibition in experiment [4] was -3.25% (inactive); in experiment [5] it was 2.54% (inactive).

Consider `CC(C)Cc1nc2oc3c(N4CCN(CCO)CC4)ncnc3c2c2c1CCCC2`, for which the viability is 52.4% (inactive) in experiment [1], 42.6% (active) in experiment [2], 54.7% in experiment [3] (setting [6]) and 42.6% in experiment [3] (setting [7]). Besides, the differential viability (reversal) in experiment [3] (H69AR cells + 2 uM doxorubicin) is -12.1% (inactive). Moreover, the inhibition was -0.26% (inactive) in experiment [4] and -6.33% (inactive) in experiment [5].
